Activity calls are given as the source filed them. The rule behind the calls is not given here.
Columns and labels:
[1] = Binding affinity to 5'-FPu22T-3'-labelled c-myc G-quadruplex DNA (unknown origin) assessed as change in melting temperature by FRET assay
In short: (§1)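 Fluorescence melting on real-time PCR instrument; 0.4 μM labelled oligonucleotide (FPu22T or duplex-forming F10T), ligand 2.0 μM, in 10 mM Tris-HCl pH 7.4 with 10 or 60 mM KCl; ex 470/em 530 nm at 1 °C steps over 37–99 °C, 30 s equilibration each; ΔTm = Tm(DNA+ligand) − Tm(DNA).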

[2] = Cell cycle arrest in human HeLa cells assessed as accumulation at G2/M phase at 5 uM after 48 hrs by propidium iodide based FACS analysis (reference value: 33.7 %); format: functional
[3] = Binding affinity to 5'-Pu22-3' c-myc G-quadruplex DNA (unknown origin) assessed as maintainance of parallel c-myc G-quadruplex conformation at 2 equiv after 6 hrs in presence of KCl by CD-spectroscopic analysis
In short: (§2)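 Pu22 at 3 μM final in 10 mM Tris-HCl buffer with ligand at 2 equiv, with 100 mM KCl or without KCl; heated 95 °C 5 min, slowly cooled, held ≥6 h; CD spectra 230–330 nm, 1 mm quartz cell, 1 nm bandwidth and step, 0.5 s/point, average of two scans.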

[4] = Cell cycle arrest in human HeLa cells assessed as accumulation at S phase after 12 hrs by propidium iodide based FACS analysis (reference value: 23.1 %); format: functional
[5] = Drug uptake in human HeLa cells at 10 uM after 48 hrs
[6] = Cell cycle arrest in human HeLa cells assessed as accumulation at G2/M phase at 2.5 uM after 48 hrs by propidium iodide based FACS analysis (reference value: 33.7 %); format: functional
[7] = Cell cycle arrest in human HeLa cells assessed as accumulation at G2/M phase after 48 hrs by propidium iodide based FACS analysis (reference value: 46.1 %); format: functional
[8] = Selectivity ratio of Kd for double stranded DNA (unknown origin) to Kd for biotinylated 5'-Pu22-3'-labelled c-myc G-quadruplex DNA
[9] = species: Mus musculus; assay: Cytotoxicity against mouse primary mesangial cells assessed as cell growth inhibition at 1.25 to 10 uM after 80 hrs by RTCA assay; format: toxicity, cell-based
[10] = Cell cycle arrest in human HeLa cells assessed as accumulation at G0/G1 phase at 2.5 uM after 48 hrs by propidium iodide based FACS analysis (reference value: 35.9 %); format: functional
[11] = Cytotoxicity against mouse primary mesangial cells assessed as reduction in cell viability after 48 hrs by MTT assay; format: toxicity
[12] = Cell cycle arrest in human HeLa cells assessed as accumulation at S phase at 5 uM after 48 hrs by propidium iodide based FACS analysis (reference value: 28.6 %); format: functional
[13] = Cytotoxicity against human CA46 cells assessed as reduction in cell viability after 48 hrs by MTT assay; format: functional, cell-based; conditions: CA46, 48 h
[14] = Binding affinity to 5'-Pu22-3' c-myc G-quadruplex DNA (unknown origin) assessed as induction of parallel c-myc G-quadruplex conformation at 2 equiv after 6 hrs in absence of KCl by CD-spectroscopic analysis; in short: as §2
[15] = tested on: HeLa; assay: Cytotoxicity against human HeLa cells assessed as cell growth inhibition at 1.25 to 10 uM after 80 hrs by RTCA assay; format: functional, cell-based
[16] = Cell cycle arrest in human HeLa cells assessed as accumulation at G2/M phase at 1.25 uM after 48 hrs by propidium iodide based FACS analysis (reference value: 33.7 %); format: functional
[17] = tested on: HeLa; assay: Binding affinity to c-myc G-quadruplex DNA in human HeLa cells assessed as reduction in c-myc gene expression at 1.25 to 10 uM after 6 hrs by Western blot analysis; format: cell-based
In short: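 HeLa treated 6 h at 0–10 μM; lysates BCA-quantified, 20 μg protein on 12% SDS–PAGE, transferred to nitrocellulose, blocked in 5% BSA/TBS-Tween; probed with anti-c-myc and anti-GAPDH (loading control), HRP secondary, chemiluminescent detection.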

[18] = Cell cycle arrest in human HeLa cells assessed as accumulation at S phase after 48 hrs by propidium iodide based FACS analysis (reference value: 23.1 %); format: functional
[19] = Cell cycle arrest in human HeLa cells assessed as accumulation at G2/M phase after 24 hrs by propidium iodide based FACS analysis (reference value: 46.1 %); format: functional
[20] = Cell cycle arrest in human HeLa cells assessed as accumulation at G2/M phase after 12 hrs by propidium iodide based FACS analysis (reference value: 46.1 %); format: functional
[21] = Cell cycle arrest in human HeLa cells assessed as accumulation at G0/G1 phase after 12 hrs by propidium iodide based FACS analysis (reference value: 30.8 %); format: functional
[22] = Cell cycle arrest in human HeLa cells assessed as accumulation at S phase after 24 hrs by propidium iodide based FACS analysis (reference value: 23.1 %); format: functional
[23] = Cell cycle arrest in human HeLa cells assessed as accumulation at S phase at 1.25 uM after 48 hrs by propidium iodide based FACS analysis (reference value: 28.6 %); format: functional
[24] = Cell cycle arrest in human HeLa cells assessed as accumulation at G0/G1 phase after 48 hrs by propidium iodide based FACS analysis (reference value: 30.8 %); format: functional
[25] = Binding affinity to 5'-FPu22T-3'-labelled c-myc G-quadruplex DNA (unknown origin) assessed as change in melting temperature at 2 uM in presence ds26 DNA of by FRET assay
In short: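 FRET melting of 0.4 μM labelled FPu22T with ligand 2.0 μM, alone or with 10-fold (4 μM), 50-fold (20 μM) or 100-fold (40 μM) excess unlabelled duplex ds26 as competitor; Tris-HCl 10 mM pH 7.4 with 10 or 60 mM KCl; ex 470/em 530 nm read every 1 °C from 37–99 °C, 30 s hold; ΔTm = Tm(DNA+ligand) − Tm(DNA).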

[26] = Binding affinity to biotinylated 5'-Pu22-3'-labelled c-myc G-quadruplex DNA (unknown origin) after 240 secs by SPR assay
In short: (§3)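 SPR: biotinylated Pu22 and biotinylated duplex folded in 50 mM Tris-HCl pH 7.4, 150 mM KCl, 0.005% Tween20, captured (~1000 RU) on separate flow cells with a blank reference; ligand 0.0625–10 μM in running buffer, 240 s association then 240 s dissociation at 25 °C; equilibrium KD derived.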

[27] = Cytotoxicity against human HeLa cells assessed as reduction in cell viability after 48 hrs by MTT assay; format: functional, cell-based
[28] = Cytotoxicity against human Raji cells assessed as reduction in cell viability after 48 hrs by MTT assay; format: functional, cell-based
[29] = Cell cycle arrest in human HeLa cells assessed as accumulation at S phase at 2.5 uM after 48 hrs by propidium iodide based FACS analysis (reference value: 28.6 %); format: functional
[30] = Cell cycle arrest in human HeLa cells assessed as accumulation at G0/G1 phase at 1.25 uM after 48 hrs by propidium iodide based FACS analysis (reference value: 35.9 %); format: functional
[31] = Cell cycle arrest in human HeLa cells assessed as accumulation at G0/G1 phase at 5 uM after 48 hrs by propidium iodide based FACS analysis (reference value: 35.9 %); format: functional
[32] = tested on: HeLa; assay: Binding affinity to c-myc G-quadruplex DNA in human HeLa cells assessed as inhibition of c-myc transcription after 3 hrs by RT-PCR analysis; format: cell-based
In short: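 HeLa (2×10^5/well) treated 3 h with 1.25–10 μM or DMSO; total RNA oligo-dT primed, M-MLV reverse transcribed (70 °C 10 min; 42 °C 1 h; 70 °C 15 min); c-myc and β-actin (internal control) amplified by real-time PCR, products run on 1.5% agarose.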

[33] = Cytotoxicity against human A549 cells assessed as reduction in cell viability after 48 hrs by MTT assay; format: functional, cell-based; conditions: A549, 48 h
[34] = Binding affinity to biotinylated double stranded DNA (unknown origin) after 240 secs by SPR assay; in short: as §3
[35] = Binding affinity to F10T duplex DNA (unknown origin) assessed as change in melting temperature by FRET assay; in short: as §1
[36] = Cell cycle arrest in human HeLa cells assessed as accumulation at G0/G1 phase after 24 hrs by propidium iodide based FACS analysis (reference value: 30.8 %); format: functional

ΔTm [1]: 19.6 °C
Activity [3]: Active
Drug uptake [5]: Active
Selectivity ratio [8]: > 47.6
Activity [14]: Active
Activity [25]: Active
Kd [26]: 0.21 µM
Kd [34]: > 10 µM
ΔTm [35]: 0.8 °C
Structure (SMILES): CCN(CC)CCC(=O)Nc1ccc(Nc2nc(-c3ccccc3NC(=O)CCN(CC)CC)nc3ccccc23)cc1
Activity [2]: 12.7%
Activity [4]: 19.4%
Activity [6]: 18.4%
Activity [7]: 22.1%
Activity [9]: Non-Toxic
Activity [10]: 48.9%
IC50 at 48 h [11]: 13.1 µM
Activity [12]: 29%
IC50 [13]: 6.5 µM
growth inhibition (GI) [15]: Active
Activity [16]: 22.2%
inhibition [17]: Active
Activity [18]: 16.8%
Activity [19]: 38.1%
Activity [20]: 38.8%
Activity [21]: 41.8%
Activity [22]: 18.4%
Activity [23]: 26.4%
Activity [24]: 61.1%
IC50 [27]: 4.4 µM
IC50 [28]: 3.1 µM
Activity [29]: 30.2%
Activity [30]: 48.4%
Activity [31]: 54.8%
inhibition [32]: Dose-dependent effect
IC50 [33]: 5.9 µM
Activity [36]: 43.5%

From ChEMBL document CHEMBL3865800, “Design, synthesis and biological evaluation of 4-anilinoquinazoline derivatives as new c-myc G-quadruplex ligands” (Eur J Med Chem, 2016)
